# Reference: ChEMBL document CHEMBL4715736, “Identification of anticancer agents based on the thieno[2,3-b]pyridine and 1H-pyrazole molecular scaffolds” (2016)
# Columns and labels:
# Assay type in all cases: functional
# MOLT-4 = assay: Growth inhibition of human MOLT-4 cells assessed as cell growth at 0.01 uM incubated for 48 hrs by sulforhodamine B assay relative to control; details: read-out: Activity
# HOP-92 [1] = assay: Growth inhibition of human HOP-92 cells assessed as cell growth at 0.01 uM incubated for 48 hrs by sulforhodamine B assay relative to control; details: read-out: Activity
# NCI-H226 = assay: Growth inhibition of human NCI-H226 cells assessed as cell growth at 0.01 uM incubated for 48 hrs by sulforhodamine B assay relative to control; details: read-out: Activity
# NCI-H522 = assay: Growth inhibition of human NCI-H522 cells assessed as cell growth at 0.01 uM incubated for 48 hrs by sulforhodamine B assay relative to control; details: read-out: Activity
# SNB-75 [2] = assay: Growth inhibition of human SNB-75 cells assessed as cell growth at 0.01 uM incubated for 48 hrs by sulforhodamine B assay relative to control; details: read-out: Activity
# Malme-3M [3] = assay: Growth inhibition of human Malme-3M cells assessed as cell growth at 0.01 uM incubated for 48 hrs by sulforhodamine B assay relative to control; details: read-out: Activity
# SK-MEL-2 = assay: Growth inhibition of human SK-MEL-2 cells assessed as cell growth at 0.01 uM incubated for 48 hrs by sulforhodamine B assay relative to control; details: read-out: Activity
# SK-MEL-5 = assay: Growth inhibition of human SK-MEL-5 cells assessed as cell growth at 0.01 uM incubated for 48 hrs by sulforhodamine B assay relative to control; details: read-out: Activity
# UACC-257 [4] = assay: Growth inhibition of human UACC-257 cells assessed as cell growth at 0.01 uM incubated for 48 hrs by sulforhodamine B assay relative to control; details: read-out: Activity
# IGROV-1 = assay: Growth inhibition of human IGROV-1 cells assessed as cell growth at 0.01 uM incubated for 48 hrs by sulforhodamine B assay relative to control; details: read-out: Activity
# BT-549 = assay: Growth inhibition of human BT-549 cells assessed as cell growth at 0.01 uM incubated for 48 hrs by sulforhodamine B assay relative to control; details: read-out: Activity
# COLO 205 [5] = assay: Growth inhibition of human COLO 205 cells assessed as cell growth at 0.1 uM incubated for 48 hrs by sulforhodamine B assay relative to control; details: read-out: Activity
# Procedure, shortened: (§1)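 NCI Developmental Therapeutics Program NCI60 panel. Compounds that were active in the 10 µM one-dose screen went on to dose–response testing. Growth at each concentration is expressed relative to untreated control (100%). GI50 (concentration giving 50% of maximal inhibition of proliferation) and TGI (concentration giving total growth inhibition) were derived from the curves.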
# SNB-19 = assay: Growth inhibition of human SNB-19 cells assessed as cell growth at 0.1 uM incubated for 48 hrs by sulforhodamine B assay relative to control; details: read-out: Activity
# OVCAR-5 = assay: Growth inhibition of human OVCAR-5 cells assessed as cell growth at 0.1 uM incubated for 48 hrs by sulforhodamine B assay relative to control; details: read-out: Activity
# NCI/ADR-RES [6] = assay: Growth inhibition of human NCI/ADR-RES cells assessed as cell growth at 0.1 uM incubated for 48 hrs by sulforhodamine B assay relative to control; details: read-out: Activity
# ACHN [7] = assay: Growth inhibition of human ACHN cells assessed as cell growth at 0.1 uM incubated for 48 hrs by sulforhodamine B assay relative to control; details: read-out: Activity
# MDA-MB-468 = assay: Growth inhibition of human MDA-MB-468 cells assessed as cell growth at 0.1 uM incubated for 48 hrs by sulforhodamine B assay relative to control; details: read-out: Activity
# HOP-92 [8] = assay: Growth inhibition of human HOP-92 cells assessed as cell growth at 1 uM incubated for 48 hrs by sulforhodamine B assay relative to control; details: read-out: Activity
# NCI-H322M = assay: Growth inhibition of human NCI-H322M cells assessed as cell growth at 1 uM incubated for 48 hrs by sulforhodamine B assay relative to control; details: read-out: Activity
# LOX IMVI [9] = assay: Growth inhibition of human LOX IMVI cells assessed as cell growth at 1 uM incubated for 48 hrs by sulforhodamine B assay relative to control; details: read-out: Activity
# 786-0 = assay: Growth inhibition of human 786-0 cells assessed as cell growth at 1 uM incubated for 48 hrs by sulforhodamine B assay relative to control; details: read-out: Activity; procedure, shortened: as §1
# HOP-92 [10] = assay: Growth inhibition of human HOP-92 cells assessed as cell growth at 100 uM incubated for 48 hrs by sulforhodamine B assay relative to control; details: read-out: Activity
# COLO 205 [11] = assay: Growth inhibition of human COLO 205 cells assessed as cell growth at 100 uM incubated for 48 hrs by sulforhodamine B assay relative to control; details: read-out: Activity; procedure, shortened: as §1
# SF-539 = assay: Growth inhibition of human SF-539 cells assessed as cell growth at 100 uM incubated for 48 hrs by sulforhodamine B assay relative to control; details: read-out: Activity
# Malme-3M [12] = assay: Growth inhibition of human Malme-3M cells assessed as cell growth at 100 uM incubated for 48 hrs by sulforhodamine B assay relative to control; details: read-out: Activity
# UACC-257 [13] = assay: Growth inhibition of human UACC-257 cells assessed as cell growth at 100 uM incubated for 48 hrs by sulforhodamine B assay relative to control; details: read-out: Activity
# OVCAR-3 [14] = assay: Growth inhibition of human OVCAR-3 cells assessed as cell growth at 100 uM incubated for 48 hrs by sulforhodamine B assay relative to control; details: read-out: Activity
# NCI/ADR-RES [15] = assay: Growth inhibition of human NCI/ADR-RES cells assessed as cell growth at 100 uM incubated for 48 hrs by sulforhodamine B assay relative to control; details: read-out: Activity
# T47D = assay: Growth inhibition of human T47D cells assessed as cell growth at 100 uM incubated for 48 hrs by sulforhodamine B assay relative to control; details: read-out: Activity
# RPMI-8226 = assay: Growth inhibition of human RPMI-8226 cells incubated for 48 hrs by sulforhodamine B assay
# Procedure, shortened: (§2)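 NCI DTP 60-line human tumour panel. Dose-response curves were run only for ligands active in the initial 10 µM screen. GI50 (concentration giving 50% of maximal inhibition of proliferation) and TGI (concentration giving total growth inhibition) were derived from these curves.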
# SW-620 = assay: Growth inhibition of human SW-620 cells incubated for 48 hrs by sulforhodamine B assay; procedure, shortened: as §2
# SNB-75 [16] = assay: Growth inhibition of human SNB-75 cells incubated for 48 hrs by sulforhodamine B assay; procedure, shortened: as §2
# LOX IMVI [17] = assay: Growth inhibition of human LOX IMVI cells incubated for 48 hrs by sulforhodamine B assay
# Procedure, shortened: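 NCI60 panel at the NCI Developmental Therapeutics Program. Only compounds active in the 10 µM screen went to dose-response testing. GI50, the concentration giving 50% of maximal inhibition of proliferation, and TGI, the concentration giving total growth inhibition, were derived from the dose-response curves.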
# OVCAR-3 [18] = assay: Growth inhibition of human OVCAR-3 cells incubated for 48 hrs by sulforhodamine B assay; details: for CC50: read-out: LC50 (the source's name); procedure, shortened: as §2
# ACHN [19] = assay: Growth inhibition of human ACHN cells incubated for 48 hrs by sulforhodamine B assay; details: for CC50: read-out: LC50 (the source's name); procedure, shortened: as §1
smiles,measurement,setting,value
Cc1cccc(NC(=O)c2sc3nc4c(cc3c2N)C(=O)CCC4)c1,growth at 0.01 µM,MOLT-4,97%
same,growth at 0.01 µM,HOP-92 [1],87%
same,growth at 0.01 µM,NCI-H226,95%
same,growth at 0.01 µM,NCI-H522,84%
same,growth at 0.01 µM,SNB-75 [2],80%
same,growth at 0.01 µM,Malme-3M [3],91%
same,growth at 0.01 µM,SK-MEL-2,101%
same,growth at 0.01 µM,SK-MEL-5,97%
same,growth at 0.01 µM,UACC-257 [4],82%
same,growth at 0.01 µM,IGROV-1,100%
same,growth at 0.01 µM,BT-549,87%
same,growth at 0.1 µM,COLO 205 [5],78%
same,growth at 0.1 µM,SNB-19,76%
same,growth at 0.1 µM,OVCAR-5,86%
same,growth at 0.1 µM,NCI/ADR-RES [6],69%
same,growth at 0.1 µM,ACHN [7],91%
same,growth at 0.1 µM,MDA-MB-468,45%
same,growth at 1 µM,HOP-92 [8],50%
same,growth at 1 µM,NCI-H322M,48%
same,growth at 1 µM,LOX IMVI [9],47%
same,growth at 1 µM,786-0,30%
same,growth at 100 µM,HOP-92 [10],-40%
same,growth at 100 µM,COLO 205 [11],-8%
same,growth at 100 µM,SF-539,-25%
same,growth at 100 µM,Malme-3M [12],-16%
same,growth at 100 µM,UACC-257 [13],-16%
same,growth at 100 µM,OVCAR-3 [14],-23%
same,growth at 100 µM,NCI/ADR-RES [15],-3%
same,growth at 100 µM,T47D,-2%
same,GI50,RPMI-8226,0.57 µM
same,LC50,RPMI-8226,> 100 µM
same,TGI,RPMI-8226,> 100 µM
same,GI50,SW-620,0.193 µM
same,LC50 (concentration killing 50% of cells),SW-620,> 100 µM
same,TGI,SW-620,≥ 100 µM
same,GI50,SNB-75 [16],0.23 µM
same,LC50,SNB-75 [16],> 100 µM
same,TGI,SNB-75 [16],≥ 100 µM
same,GI50,LOX IMVI [17],0.0118 µM
same,LC50,LOX IMVI [17],> 100 µM
same,TGI,LOX IMVI [17],≥ 100 µM
same,GI50,OVCAR-3 [18],0.256 µM
same,TGI,OVCAR-3 [18],1.66 µM
same,CC50,OVCAR-3 [18],≥ 100 µM
same,GI50,ACHN [19],0.0224 µM
same,TGI,ACHN [19],≥ 100 µM
same,CC50,ACHN [19],> 100 µM
CCc1ccccc1NC(=O)c1sc2nc3c(cc2c1N)C(=O)CCC3,growth at 0.01 µM,MOLT-4,102%
same,growth at 0.01 µM,HOP-92 [1],87%
same,growth at 0.01 µM,NCI-H226,89%
same,growth at 0.01 µM,NCI-H522,106%
same,growth at 0.01 µM,SNB-75 [2],73%
same,growth at 0.01 µM,Malme-3M [3],100%
same,growth at 0.01 µM,SK-MEL-2,108%
same,growth at 0.01 µM,SK-MEL-5,96%
same,growth at 0.01 µM,UACC-257 [4],93%
same,growth at 0.01 µM,IGROV-1,108%
same,growth at 0.01 µM,BT-549,104%
same,growth at 0.1 µM,COLO 205 [5],98%
same,growth at 0.1 µM,SNB-19,88%
same,growth at 0.1 µM,OVCAR-5,83%
same,growth at 0.1 µM,NCI/ADR-RES [6],88%
same,growth at 0.1 µM,ACHN [7],92%
same,growth at 0.1 µM,MDA-MB-468,75%
same,growth at 1 µM,HOP-92 [8],35%
same,growth at 1 µM,NCI-H322M,40%
same,growth at 1 µM,LOX IMVI [9],39%
same,growth at 1 µM,786-0,38%
same,growth at 100 µM,HOP-92 [10],-6%
same,growth at 100 µM,COLO 205 [11],-72%
same,growth at 100 µM,SF-539,-34%
same,growth at 100 µM,Malme-3M [12],-5%
same,growth at 100 µM,UACC-257 [13],25%
same,growth at 100 µM,OVCAR-3 [14],-36%
same,growth at 100 µM,NCI/ADR-RES [15],-6%
same,growth at 100 µM,T47D,-5%
same,GI50,RPMI-8226,0.853 µM
same,LC50,RPMI-8226,> 100 µM
same,TGI,RPMI-8226,≥ 100 µM
same,GI50,SW-620,0.322 µM
same,LC50 (concentration killing 50% of cells),SW-620,> 100 µM
same,TGI,SW-620,> 100 µM
same,GI50,SNB-75 [16],0.193 µM
same,LC50,SNB-75 [16],> 100 µM
same,TGI,SNB-75 [16],55.1 µM
same,GI50,LOX IMVI [17],0.645 µM
same,LC50,LOX IMVI [17],> 100 µM
same,TGI,LOX IMVI [17],> 100 µM
same,GI50,OVCAR-3 [18],0.367 µM
same,TGI,OVCAR-3 [18],15.8 µM
same,CC50,OVCAR-3 [18],> 100 µM
same,GI50,ACHN [19],0.0188 µM
same,TGI,ACHN [19],> 100 µM
same,CC50,ACHN [19],> 100 µM
